The values below come from article PMC4486254 (Bioorganic & medicinal chemistry, 2010).

The assay concerns HIV-1HXB2. The experiment in a line: Replication assay. In kind it is cell-based. To be noted: at concentrations below 10 µM; MT-4 Luc system. A digest of the protocol: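 MT-4 cells stably transduced with a firefly luciferase cassette by a murine leukemia viral vector, constitutively expressing luciferase. 1 × 10^3 cells per well infected with HIV-1 HXB2 alongside various peptide concentrations. Cells lysed at 6–7 days post-infection; luciferase activity measured as chemiluminescence, in relative luciferase units. A retained signal indicates protection from virus-induced death; a drop indicates cytotoxicity.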

Turning to “Ac-QIFEHLAGIIQILRFLRI-R8-NH2 [control peptide isomer of 5]”, the “anti-HIV activity (in words)” value was “did not show anti-HIV activity”.
